Calls of active or inactive are those of the source.
Experiments:
Mus musculus [1] = experiment: Antihyperalgesic activity in carrageenan-induced mechanical hyperalgesia Swiss mouse model assessed as paw withdrawal latency at 10 mg/kg, po administered 30 mins prior to challenge measured after 1 to 5 hrs post stimulus by electronic pressure-meter test; type: functional, organism-based; set-up: dose 10 mg/kg
Outline: (§1)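 Male Swiss mice dosed po (1–10 mg/kg, 2% DMSO in saline) 30 min before intraplantar carrageenin (100 μg/paw). Control indomethacin 5 mg/kg ip given 40 min before. Electronic pressure-meter readings at 1, 3 and 5 h, mean of three. Δ withdrawal threshold (g) is the post-stimulus reading minus zero-time. n = 5.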

Mus musculus [2] = experiment: Antihyperalgesic activity against thermal hyperalgesia in Swiss mouse assessed as increase in thermal nociceptive threshold at 10 mg/kg, po after 1.5 to 5.5 hrs by hot plate test; type: functional, organism-based; set-up: dose 10 mg/kg
Outline: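 Male Swiss mice (25–30 g), 10 mg/kg po. Hot plate at 55 °C inside a glass cylinder. Two baseline latencies taken ≥10 min apart, then latency read at 1.5, 3.5 and 5.5 h after dosing. Endpoint is jumping or paw licking, with a 30 s cutoff.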

Mus musculus [3] = experiment: Hepatotoxicity in Swiss mouse assessed as change in plasma AST level at 10 mg/kg, po for 7 days measured over 7 days relative to vehicle-treated control; type: toxicity, organism-based; set-up: dose 10 mg/kg, route oral; settings: in vivo, 168 h
Outline: (§2)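 Mice dosed po daily for 7 days: vehicle (2% DMSO/saline or Tris/HCl pH 8.0), 10 mg/kg, or indomethacin 2.5 mg/kg. Heparinized blood is drawn under terminal anesthesia, and plasma AST and ALT are measured with a diagnostic kit. n = 8.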

Mus musculus [4] = experiment: Antiinflammatory activity in Swiss mouse model assessed as inhibition of carrageenan-induced IL-1beta production in cutaneous plantar tissue at 10 mg/kg, po administered 30 mins prior to challenge measured 3 hrs post challenge by ELISA; type: functional, organism-based; set-up: dose 10 mg/kg
Outline: (§3)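 Swiss mice given 10 mg/kg po 30 min before intraplantar carrageenin (100 μg/paw). At 3 h, plantar skin is removed under terminal anesthesia and homogenized in buffer with protease inhibitors. IL-1β and TNF-α measured by ELISA, as pg/paw. Saline-injected paws serve as controls. n = 5.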

Mus musculus [5] = experiment: Toxicity in Swiss mouse assessed as effect on muscle-relaxing effect at 10 mg/kg, po after 1.5 to 5.5 hrs by roto-rod test; type: organism-based; set-up: dose 10 mg/kg, route oral; settings: in vivo
Outline: (§4)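 Rota-rod turning at 22 rpm. Mice are pre-selected 24 h earlier by staying on for two 120 s periods. Dosing is vehicle (20% Tween 80/saline) or 10 mg/kg po, with testing at 1.5, 3.5 and 5.5 h and a 120 s cutoff. n = 6.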

Mus musculus [6] = experiment: Antinociceptive activity against formalin-induced pain in Swiss mouse assessed as inhibition of paw licking at 10 mg/kg, po administered 30 mins prior to formalin challenge; type: functional, organism-based; set-up: dose 10 mg/kg
Outline: (§5)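 Swiss mice dosed 10 mg/kg po 30 min before intraplantar formalin (25 μL of 1.5% in saline). Flinches and licking time counted over 0–30 min in 5-min bins and reported as 0–15 and 15–30 min phases. n = 6.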

Mus musculus [7] = experiment: Antihyperalgesic activity in carrageenan-induced mechanical hyperalgesia Swiss mouse model assessed as paw withdrawal latency at 10 mg/kg, po administered 30 mins prior to challenge measured after 1 to 5 hrs post challenge by electronic pressure-meter test in presence of 90 mg/kg L-NAME; type: functional, organism-based
Outline: (§6)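 Swiss mice given L-NAME (10–90 mg/kg ip) 60 min before 10 mg/kg po. Intraplantar carrageenin (100 μg/paw) 30 min later. Mechanical threshold by electronic pressure-meter at 5 h, reported as Δ withdrawal threshold (g). n = 5.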

Mus musculus [8] = experiment: Gastrointestinal toxicity in Swiss mouse assessed as increase in stomach MPO activity at 10 mg/kg, po for 7 days measured over 7 days relative to vehicle-treated control; type: organism-based; set-up: dose 10 mg/kg, route oral; settings: in vivo, 168 h
Outline: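 Mice dosed po daily for 7 days: vehicle (2% DMSO/saline or Tris/HCl pH 8.0), 10 mg/kg, or indomethacin 2.5 mg/kg. Stomach is homogenized in 50 mM phosphate buffer pH 6.0 with 0.5% HTAB. Supernatant is reacted with o-dianisidine/H2O2 and read at 450 nm. Results expressed as neutrophils ×10^4/mg tissue from a neutrophil standard curve. n = 8.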

Mus musculus [9] = experiment: Antihyperalgesic activity in carrageenan-induced mechanical hyperalgesia Swiss mouse model assessed as paw withdrawal latency at 10 mg/kg, po administered 30 mins prior to challenge measured after 1 to 5 hrs post challenge by electronic pressure-meter test in presence of glibenclamide; type: functional, organism-based; set-up: dose 10 mg/kg
Outline: (§7)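 Pretreatment ip: ODQ 0.3 mg/kg in 2% DMSO/saline at 30 min, KT5823 0.5 μg/mouse in 2% DMSO/saline at 5 min, or glybenclamide 0.3 mg/kg in 5% Tween 80/saline at 45 min. Each is followed by 10 mg/kg po, then intraplantar carrageenin (100 μg/paw) 30 min later. Pressure-meter Δ threshold (g) at 1, 3 and 5 h. n = 5.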

Mus musculus [10] = experiment: Antiinflammatory activity in complete Freund's adjuvant-induced Swiss mouse pain model assessed as inhibition of paw flinching at 10 mg/kg, po administered 30 mins prior to challenge; type: functional, organism-based; set-up: dose 10 mg/kg
Outline: (§8)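 10 mg/kg po (or vehicle) given 30 min before intraplantar CFA (10 μL/paw) in Swiss mice. Paw flinches and licking time counted over 30 min as cumulative totals. n = 6.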

Mus musculus [11] = experiment: Antihyperalgesic activity in carrageenan-induced mechanical hyperalgesia Swiss mouse model assessed as paw withdrawal latency at 10 mg/kg, po administered 30 mins prior to challenge measured after 1 to 5 hrs post challenge by electronic pressure-meter test in presence of soluble […] inhibitor ODQ; type: functional, organism-based; set-up: dose 10 mg/kg; outline: as §7
Mus musculus [12] = experiment: Antihyperalgesic activity in complete Freund's adjuvant-induced Swiss mouse pain model assessed as paw withdrawal latency at 10 mg/kg, po starting 1 hr post challenge for 7 days measured after 2 to 7 days by electronic pressure-meter test; type: functional, organism-based; set-up: dose 10 mg/kg
Outline: (§9)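 Male Swiss mice injected intraplantar with CFA (10 μL/paw). Dosing is daily from 1 h after CFA for 7 days, either 10 mg/kg po or indomethacin 5 mg/kg ip. Electronic pressure-meter Δ withdrawal threshold (g) measured every 24 h. n = 6.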

Mus musculus [13] = experiment: Antihyperalgesic activity in carrageenan-induced mechanical hyperalgesia Swiss mouse model assessed as paw withdrawal latency at 10 mg/kg, po administered 30 mins prior to challenge measured after 1 to 5 hrs post challenge by electronic pressure-meter test in presence of PKG inhibitor KT5823; type: functional, organism-based; set-up: dose 10 mg/kg; outline: as §7
Mus musculus [14] = experiment: Antiinflammatory activity in complete Freund's adjuvant-induced Swiss mouse pain model assessed as inhibition of paw licking at 10 mg/kg, po administered 30 mins prior to challenge; type: functional, organism-based; set-up: dose 10 mg/kg; outline: as §8
Mus musculus [15] = experiment: Antinociceptive activity in po dosed Swiss mouse assessed as inhibition of acetic acid-induced writhing administered 30 mins prior to acetic acid challenge; type: functional, organism-based
Outline: (§10)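 Mice dosed ip or po (3–30 mg/kg, 2% DMSO in saline) 30 min before ip acetic acid (0.8% v/v, 10 mL/kg). Indomethacin 5 mg/kg ip given 40 min before. Cumulative writhing score over 20 min. n = 6.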

Mus musculus [16] = experiment: Toxicity in Swiss mouse assessed as sedative effect at 10 mg/kg, po after 1.5 to 5.5 hrs by roto-rod test; type: organism-based; set-up: dose 10 mg/kg, route oral; settings: in vivo; outline: as §4
Mus musculus [17] = experiment: Antihyperalgesic activity in carrageenan-induced mechanical hyperalgesia Swiss mouse model assessed as paw withdrawal latency at 10 mg/kg, po administered 30 mins prior to challenge measured after 1 to 5 hrs post challenge by electronic pressure-meter test in presence of 30 mg/kg L-NAME; type: functional, organism-based; outline: as §6
Mus musculus [18] = experiment: Antiinflammatory activity in Swiss mouse model assessed as inhibition of carrageenan-induced TNFalpha production in cutaneous plantar tissue at 10 mg/kg, po administered 30 mins prior to challenge measured 3 hrs post challenge by ELISA; type: functional, organism-based; set-up: dose 10 mg/kg; outline: as §3
Mus musculus [19] = experiment: Antihyperalgesic activity in carrageenan-induced mechanical hyperalgesia Swiss mouse model assessed as paw withdrawal latency at 1 mg/kg, po administered 30 mins prior to challenge by electronic pressure-meter test; type: functional, organism-based; set-up: dose 1 mg/kg; outline: as §1
Mus musculus [20] = experiment: Antihyperalgesic activity in po dosed carrageenan-induced mechanical hyperalgesia Swiss mouse model assessed as paw withdrawal latency administered 30 mins prior to challenge by electronic pressure-meter test; type: functional, organism-based; outline: as §1
Mus musculus [21] = experiment: Antihyperalgesic activity in complete Freund's adjuvant-induced Swiss mouse pain model assessed as paw withdrawal latency at 10 mg/kg, po starting 1 hr post challenge for 7 days measured on day 1 post challenge by electronic pressure-meter test; type: functional, organism-based; set-up: dose 10 mg/kg; outline: as §9
Mus musculus [22] = experiment: Antihyperalgesic activity in PGE2-induced mechanical hyperalgesia Swiss mouse model assessed as paw withdrawal latency at 10 mg/kg, po administered 30 mins prior to challenge measured at 3 hrs post compound treatment by electronic pressure-meter test; type: functional, organism-based; set-up: dose 10 mg/kg
Outline: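 Male Swiss mice given 10 mg/kg po (vehicle 2% DMSO in saline) 30 min before intraplantar PGE2 (100 ng/paw). Electronic pressure-meter test 3 h after stimulus, each value the mean of three readings. Result is Δ withdrawal threshold (g), zero-time mean subtracted. n = 5.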

Mus musculus [23] = experiment: Antinociceptive activity in Swiss mouse assessed as inhibition of acetic acid-induced writhing at 3 to 30 mg/kg, ip administered 30 mins prior to acetic acid challenge; type: functional, organism-based; outline: as §10
Mus musculus [24] = experiment: Antihyperalgesic activity in carrageenan-induced mechanical hyperalgesia Swiss mouse model assessed as paw withdrawal latency at 10 mg/kg, po administered 30 mins prior to challenge measured after 1 to 5 hrs post challenge by electronic pressure-meter test; type: functional, organism-based; set-up: dose 10 mg/kg; outline: as §1
Mus musculus [25] = experiment: Antihyperalgesic activity in carrageenan-induced mechanical hyperalgesia Swiss mouse model assessed as paw withdrawal latency at 3 mg/kg, po administered 30 mins prior to challenge measured after 1 to 3 hrs post stimulus by electronic pressure-meter test; type: functional, organism-based; set-up: dose 3 mg/kg; outline: as §1
Mus musculus [26] = experiment: Hepatotoxicity in Swiss mouse assessed as change in plasma ALT level at 10 mg/kg, po for 7 days measured over 7 days relative to vehicle-treated control; type: toxicity, organism-based; set-up: dose 10 mg/kg, route oral; settings: in vivo, 168 h; outline: as §2
Mus musculus [27] = experiment: Antinociceptive activity against formalin-induced pain in Swiss mouse assessed as inhibition of paw flinching at 10 mg/kg, po administered 30 mins prior to formalin challenge; type: functional, organism-based; set-up: dose 10 mg/kg; outline: as §5
Mus musculus [28] = experiment: Antinociceptive activity in Swiss mouse assessed as inhibition of PBQ-induced writhing at 10 mg/kg, po administered 30 mins prior to PBQ challenge; type: functional, organism-based; set-up: dose 10 mg/kg
Outline: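 Swiss mice dosed po (10 mg/kg) 30 min before ip PBQ (1890 μg/kg in 2% DMSO/saline). Indomethacin 5 mg/kg ip given 40 min before. Cumulative writhing score over 20 min. n = 6.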

Mus musculus [29] = experiment: Antihyperalgesic activity in carrageenan-induced mechanical hyperalgesia Swiss mouse model assessed as paw withdrawal latency at 10 mg/kg, po administered 30 mins prior to challenge measured after 1 to 5 hrs post challenge by electronic pressure-meter test in presence of 10 mg/kg L-NAME; type: functional, organism-based; outline: as §6

`C=C1C[C@@]23CC[C@H]4[C@@](C)(CCC[C@@]4(C)C(=O)O)[C@@H]2CC[C@@H]1C3` [KAURENOIC ACID] was tested, and the Activity (Mus musculus [1]) was “Active”, the Activity (Mus musculus [2]) was “inactive” and the Activity (Mus musculus [3]) was “Non-toxic”. The inhibition (Mus musculus [4]) was “Active”, the Activity (Mus musculus [5]) was “Non-toxic” and the inhibition (Mus musculus [6]) was “Active”. For the same molecule, the Activity (Mus musculus [7]) was “inactive”, the Activity (Mus musculus [8]) was “Non-toxic” and the Activity (Mus musculus [9]) was “inactive”. For the same molecule, the inhibition (Mus musculus [10]) was “Active”, the Activity (Mus musculus [11]) was “inactive” and the Activity (Mus musculus [12]) was “Active”. The Activity (Mus musculus [13]) was “inactive”, the inhibition (Mus musculus [14]) was “Active” and the inhibition (Mus musculus [15]) was “Dose-dependent effect”. The Activity (Mus musculus [16]) was “Non-toxic”, the Activity (Mus musculus [17]) was “inactive” and the inhibition (Mus musculus [18]) was “Active”. For the same molecule, the Activity (Mus musculus [19]) was “inactive”, the Activity (Mus musculus [20]) was “Dose-dependent effect” and the Activity (Mus musculus [21]) was “inactive”. For the same molecule, the Activity (Mus musculus [22]) was “Active”, the inhibition (Mus musculus [23]) was “Active” and the Activity (Mus musculus [24]) was “Active”. For the same molecule, the Activity (Mus musculus [25]) was “Active”, the Activity (Mus musculus [26]) was “Non-toxic” and the inhibition (Mus musculus [27]) was “Active”. For the same molecule, the inhibition (Mus musculus [28]) was “Active” and the Activity (Mus musculus [29]) was “Active”.
